Experimental data as given in PMC8126997 (ACS chemical biology, 2021).

What was measured:
[1] = test system: HTLV-1 Gag cleavage in SP cells (chronically infected with HTLV-1); assay: SP cell protease inhibition treatment, Gag processing by anti-p24 immunoblot; type: cell-based; conditions: 48 h; for Amount of full-length (FL) Gag and larger size cleavage intermediates (CI): SP cell lysates and supernatants, 50 µM or 100 µM; for FL Gag band percentage (mean ± SEM), cell lysate: SP cell lysate, DMSO 2.0 ± 1.0%; for FL Gag band percentage (mean ± SEM), cell lysate / FL Gag band percentage (mean ± SEM), viral particles produced from SP cells: n=3; for FL Gag band percentage (mean ± SEM), viral particles produced from SP cells: particles in cell culture supernatant
Outline: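 SP cells kept in RPMI with 20% FC3 serum, 1% penicillin-streptomycin and human IL-2 (10 U/ml). Medium exchanged for medium containing 50 or 100 µM test compound, or 0.01% v/v DMSO control, for 48 h at 37 °C and 5% CO2. Supernatant was 0.22 µm-filtered and pelleted over an 8% Optiprep cushion, with pellet lysed in RIPA buffer. Lysates and pellets were immunoblotted with anti-p24. FL Gag was quantified as % of lane bands, reported as mean ± SEM (n=3), and compared with DMSO by one-tailed t-test.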

[2] = test system: wild type (WT) HIV-1 protease; conditions: cited from earlier work
[3] = target: HTLV-1 protease (Human T-cell leukemia virus type I, UniProt Q82134, L40I); conditions: relative to UM6

Compound | Amount of full-length (FL) Gag and larger size cleavage intermediates (CI) [1] | Potency against wild type (WT) HIV-1 protease [2] | FL Gag band percentage (mean ± SEM), cell lysate ([1]; 50 µM inhibitor) [%] | FL Gag band percentage (mean ± SEM), cell lysate ([1]; 100 µM inhibitor) [%] | FL Gag band percentage (mean ± SEM), viral particles produced from SP cells ([1]; 50 µM inhibitor) [%] | FL Gag band percentage (mean ± SEM), viral particles produced from SP cells ([1]; 100 µM inhibitor) [%] | Fold better inhibition of HTLV-1 protease than UM6 [3] [fold]
CC(C)CN(C[C@@H](O)[C@H](Cc1ccccc1)NC(=O)O[C@H]1CO[C@H]2OCC[C@H]21)S(=O)(=O)c1ccc(N)cc1 [DRV, darunavir, reference compound] | increased | low-picomolar | – | – | – | – | –
CCOP(=O)(COc1ccc(C[C@H](NC(=O)O[C@H]2CO[C@H]3OCC[C@H]32)[C@H](O)CN(CC(CC)CC)S(=O)(=O)c2ccc(N)cc2)cc1)OCC [PU6] | increased | – | 32.4 ± 15.5 | 41.0 ± 13.7 | 5.8 ± 2.8 | 12.9 ± 3.1 | 4
